Assay results from ChEMBL document CHEMBL1122940, “Cyclic guanidines. 17. Novel (N-substituted amino)imidazo[2,1-b]quinazolin-2 ones: water-soluble platelet aggregation inhibitors” (J Med Chem, 1985).

Key:
[1] = species: Rattus norvegicus; assay: In vitro inhibition of blood platelet aggregation (ADP) in rats; assay type: functional
[2] = species: Rattus norvegicus; assay: In vitro inhibition of blood platelet aggregation (collagen) in rats; assay type: functional
[3] = tested on: Rattus norvegicus; assay: Ex vivo inhibition of blood platelet aggregation (collagen) in rats at oral dose 10 mg/kg 1 hour before the test; Platelet aggregation could not be measured optically because this compound causes hemolysis; assay type: functional, organism-based; parameters: dose 10 mg/kg
[4] = tested on: Rattus norvegicus; assay: Ex vivo in vitro inhibition of blood platelet aggregation (ADP) in rats at oral dose 10 mg/kg 1 hour before the test; Platelet aggregation could not be measured optically because this compound causes hemolysis; assay type: functional, organism-based; parameters: dose 10 mg/kg
[5] = tested on: Rattus norvegicus; assay: Decrease in systolic BP 1 hour after oral administration at dose 50 mg/kg; assay type: functional
[6] = tested on: Rattus norvegicus; assay: Decrease in systolic BP 5 hours after oral administration at dose 50 mg/kg; assay type: functional
[7] = tested on: Rattus norvegicus; assay: Change in heart rate 2 hours after oral administration at dose 50 mg/kg; assay type: functional
[8] = tested on: Rattus norvegicus; assay: Change in heart rate 5 hours after oral administration at dose 50 mg/kg; assay type: functional
[9] = tested on: Rattus norvegicus; assay: Duration of inhibition of blood platelet aggregation in rats (collagen) 3 hr after oral administration at dose 10 mg/kg; assay type: functional
Outline: (§1)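 Rats got a single oral dose of 10 mg/kg, and controls got vehicle alone. Blood was collected 3 h later and aggregation was run ex vivo. Collagen-induced aggregation was read as ΔA/min and ADP-induced aggregation as ΔA. Values are mean ± SD of five animals, with percent inhibition versus vehicle control.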

[10] = tested on: Rattus norvegicus; assay: Change in heart rate 1 hour after oral administration at dose 50 mg/kg; assay type: functional
[11] = tested on: Rattus norvegicus; assay: Inhibition of blood platelet aggregation in rats (ADP) after intravenous infusion at dose 1 mg/kg after 15 min; assay type: functional
Outline: (§2)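 Compounds were dissolved in physiological saline and infused continuously through the femoral vein into fed rats under pentobarbital anesthesia, at 1 mg/kg over 15 min or 10 mg/kg over 10 min. Citrated cardiac blood was drawn 15 or 10 min later, and aggregation was measured as in the in vitro test. Collagen was read as ΔA/min and ADP as ΔA. Values are mean ± SD of five animals, as percent inhibition versus control.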

[12] = tested on: Rattus norvegicus; assay: Change in heart rate 7 hours after oral administration at dose 50 mg/kg; assay type: functional
[13] = tested on: Rattus norvegicus; assay: Decrease in systolic BP 7 hours after oral administration at dose 50 mg/kg; assay type: functional
[14] = tested on: Rattus norvegicus; assay: Decrease in systolic BP 2 hours after oral administration at dose 50 mg/kg; assay type: functional
[15] = tested on: Rattus norvegicus; assay: Duration of inhibition of blood platelet aggregation in rats (ADP) 3 hours after oral administration at dose 10 mg/kg; assay type: functional; outline: as §1
[16] = tested on: Rattus norvegicus; assay: Ex vivo in vitro inhibition of blood platelet aggregation (ADP) in rats at oral dose 10 mg/kg 1 hour before the test; assay type: functional
[17] = tested on: Rattus norvegicus; assay: Decrease in systolic BP 3 hours after oral administration at dose 50 mg/kg; assay type: functional
[18] = tested on: Rattus norvegicus; assay: Change in heart rate 3 hours after oral administration at dose 50 mg/kg; assay type: functional
[19] = tested on: Rattus norvegicus; assay: Ex vivo inhibition of blood platelet aggregation (collagen) in rats at oral dose 10 mg/kg 1 hour before the test; assay type: functional
[20] = tested on: Rattus norvegicus; assay: Inhibition of blood platelet aggregation in rats (collagen) after intravenous infusion at dose 1 mg/kg after 15 min; assay type: functional; outline: as §2
[21] = tested on: Rattus norvegicus; assay: Inhibition of blood platelet aggregation in rats (ADP) after intravenous infusion at dose 10 mg/kg after 10 min; assay type: functional; outline: as §2
[22] = tested on: Rattus norvegicus; assay: Inhibition of blood platelet aggregation in rats (collagen) after intravenous infusion at dose 10 mg/kg after 10 min; assay type: functional; outline: as §2
[23] = tested on: Rattus norvegicus; assay: Ex vivo in vitro inhibition of blood platelet aggregation (ADP) in rats at oral dose 10 mg/kg 1 hour before the tes; assay type: functional
[24] = tested on: Rattus norvegicus; assay: Duration of inhibition of blood platelet aggregation in rats (collagen) 3 hours after oral administration at dose 10 mg/kg; assay type: functional; outline: as §1

SMILES	EC50 [1]	EC50 [2]	platelet aggregation [16]	platelet aggregation rate [19]	also measured
CN(C)c1cccc2c1CN1CC(=O)NC1=N2	2.7 µM	1.5 µM			
O=C1CN2Cc3ccc(N4CCCCC4)cc3N=C2N1	46 µM	8 µM			
CC1CCN(c2ccc3c(c2Cl)CN2CC(=O)NC2=N3)CC1	4 µM	2.3 µM			
Cc1cc2c(cc1N1CCCCC1)CN1CC(=O)NC1=N2	5.4 µM	0.58 µM			Inhibition [3]: Platelet aggregation could not be measured optically because this compound causes hemolysis; Inhibition [4]: Platelet aggregation could not be measured optically because this compound causes hemolysis
O=C1CN2Cc3cc(N4CCCCC4)ccc3N=C2N1	3.8 µM	0.33 µM	0.121 ΔA	0.068 ΔA/min	Change in BP [5]: 18 mmHg; Change in BP [6]: 12 mmHg; Change in heart rate [7]: 32%; Change in heart rate [8]: 25%; platelet aggregation rate [9]: 0.118 ΔA/min; Change in heart rate [10]: 27%; platelet aggregation [11]: 0.116 ΔA; Change in heart rate [12]: 17%; Change in BP [13]: 9 mmHg; Change in BP [14]: 12 mmHg; platelet aggregation [15]: 0.158 ΔA; Change in BP [17]: 12 mmHg; Change in heart rate [18]: 27%; platelet aggregation rate [20]: 0 ΔA/min
CCN(CC)c1ccc2c(c1Cl)CN1CC(=O)NC1=N2	5.6 µM	1.3 µM	0.201 ΔA	0.041 ΔA/min	
Cc1cc2c(cc1N1CCCCC1)NC1=NC(=O)CN1C2	220 µM				
O=C1CN2Cc3cc(N4CCOCC4)ccc3N=C2N1	5 µM	2 µM	0.201 ΔA	0.154 ΔA/min	platelet aggregation [21]: 0.202 ΔA; platelet aggregation rate [22]: 0.09 ΔA/min
O=C1CN2Cc3c(ccc(N4CCCC4)c3Cl)NC2=N1	3 µM	2.7 µM			
CN(C)c1ccc2c(c1Cl)CN1CC(=O)NC1=N2	7 µM	1.2 µM	0.098 ΔA	0.019 ΔA/min	Change in BP [5]: 45 mmHg; platelet aggregation [21]: 0.208 ΔA; Change in BP [6]: 36 mmHg; platelet aggregation rate [22]: 0 ΔA/min; Change in heart rate [7]: 46%; Change in heart rate [8]: 41%; Change in heart rate [10]: 46%; Change in heart rate [12]: 38%; Change in BP [13]: 34 mmHg; Change in BP [14]: 43 mmHg; Change in BP [17]: 35 mmHg; Change in heart rate [18]: 43%
O=C1CN2Cc3c(ccc(Cl)c3Cl)N=C2N1 [ANAGRELIDE]				0.067 ΔA/min	platelet aggregation [23]: 0.248 ΔA
CN1CCN(c2ccc3c(c2Cl)CN2CC(=O)NC2=N3)CC1	8 µM	3 µM	0.189 ΔA	0.149 ΔA/min	
CN(Cc1ccccc1)c1ccc2c(c1)CN1CC(=O)NC1=N2	26 µM				
CC1CCCCN1c1ccc2c(c1)CN1CC(=O)NC1=N2 (stereo not drawn)	2 µM	1.7 µM		0.145 ΔA/min	platelet aggregation [23]: 0.19 ΔA
O=C1CN2Cc3c(cccc3N3CCCCC3)NC2=N1	22.5 µM	20 µM			
CNc1ccc2c(c1)CN1CC(=O)NC1=N2	24 µM				

Second part, led by results:

EC50 [1]	EC50 [2]	SMILES	platelet aggregation [16]	platelet aggregation rate [19]	also measured
4 µM	1.4 µM	CC1CCCCN1c1ccc2c(c1Cl)CN1CC(=O)NC1=N2 (stereo not drawn)			
0.36 µM	0.1 µM	O=C1CN2Cc3cc(N4CCOCC4)c(Cl)cc3N=C2N1	0.122 ΔA	0.055 ΔA/min	
96 µM		O=C1CN2Cc3ccc(N4CCOCC4)cc3N=C2N1			
170 µM	16 µM	Nc1ccc2c(c1)CN1CC(=O)NC1=N2			
2.6 µM	1.9 µM	O=C1CN2Cc3cc(N4CCCC4)ccc3N=C2N1			
7.9 µM	1.2 µM	O=C1CN2Cc3c(ccc(N4CCCCC4)c3Cl)NC2=N1			
1.1 µM	0.44 µM	CN(C)c1cc2c(cc1Cl)NC1=NC(=O)CN1C2	0.15 ΔA	0.082 ΔA/min	Change in BP [5]: 30 mmHg; Change in BP [6]: 28 mmHg; Change in heart rate [7]: 50%; Change in heart rate [8]: 46%; Change in heart rate [10]: 42%; Change in heart rate [12]: 41%; Change in BP [13]: 23 mmHg; Change in BP [14]: 27 mmHg; platelet aggregation [15]: 0.171 ΔA; Change in BP [17]: 26 mmHg; Change in heart rate [18]: 47%; platelet aggregation rate [24]: 0.136 ΔA/min
350 µM		O=C1CN2Cc3c(Cl)cc(N4CCCCC4)cc3N=C2N1			
5.4 µM	1.4 µM	CN(C)c1ccc2c(c1)CN1CC(=O)NC1=N2	0.193 ΔA	0.071 ΔA/min	platelet aggregation rate [9]: 0.154 ΔA/min; platelet aggregation [11]: 0.142 ΔA; platelet aggregation [15]: 0.16 ΔA; platelet aggregation rate [20]: 0.058 ΔA/min
	0.1 µM	O=C1CN2Cc3c(sc4c3CCCC4)N=C2N1	0.112 ΔA	0.073 ΔA/min	
2.8 µM	18 µM	CC1CCN(c2ccc3c(c2)CN2CC(=O)NC2=N3)CC1	0.188 ΔA	0.122 ΔA/min	
290 µM		CN(C)c1cc(Cl)c2c(c1)NC1=NC(=O)CN1C2			
0.4 µM	0.46 µM	O=C1CN2Cc3cc(N4CCCCC4)c(Cl)cc3N=C2N1	0.137 ΔA	0.039 ΔA/min	platelet aggregation rate [9]: 0.18 ΔA/min; platelet aggregation [15]: 0.189 ΔA
